ChEMBL document CHEMBL5247575 (J Med Chem, 2018)

Tested on: Acinetobacter baumannii
Test: Synergistic antibacterial activity against Acinetobacter baumannii PR440 producing OXA-23/24/40 assessed as cefepime MIC at 4 ug/ml by broth microdilution method
Format: functional
Conditions: dose 4 µg/ml

SMILES | MIC [µg/mL]
NC(=O)[C@@H]1CC[C@@H]2CN1C(=O)N2OS(=O)(=O)[O-].[Na+] [AVIBACTAM SODIUM] | 16

Tested on: Acinetobacter baumannii
Test: Synergistic antibacterial activity against Acinetobacter baumannii PR319 producing OXA-23/24/40 assessed as cefepime MIC at 4 ug/ml by broth microdilution method
Format: functional
Conditions: dose 4 µg/ml

SMILES | MIC [µg/mL]
NC(=O)[C@@H]1CC[C@@H]2CN1C(=O)N2OS(=O)(=O)[O-].[Na+] [AVIBACTAM SODIUM] | > 16

Tested on: Klebsiella pneumoniae
Test: Synergistic antibacterial activity against Klebsiella pneumoniae 1315/2198 producing KPC-3 assessed as cefepime MIC at 4 ug/ml by broth microdilution method
Format: functional
Conditions: dose 4 µg/ml
Summary of the method: (§1)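 Broth microdilution per CLSI guidelines, using custom frozen panels. […] Each partner drug was also tested alone. MICs were run in triplicate and the modal value is reported.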

SMILES | MIC [µg/mL]
NC(=O)[C@@H]1CC[C@@H]2CN1C(=O)N2OS(=O)(=O)[O-].[Na+] [AVIBACTAM SODIUM] | ≤ 0.12

Tested on: Klebsiella pneumoniae
Test: Synergistic antibacterial activity against Klebsiella pneumoniae 935/1884 producing KPC-3 assessed as meropenem MIC at 4 ug/ml by broth microdilution method
Format: functional
Conditions: dose 4 µg/ml

SMILES | MIC [µg/mL]
NC(=O)[C@@H]1CC[C@@H]2CN1C(=O)N2OS(=O)(=O)[O-].[Na+] [AVIBACTAM SODIUM] | ≤ 0.12

Tested on: Acinetobacter baumannii
Test: Synergistic antibacterial activity against Acinetobacter baumannii PR381 producing OXA-24/40 assessed as cefepime MIC at 4 ug/ml by broth microdilution method
Format: functional
Conditions: dose 4 µg/ml

SMILES | MIC [µg/mL]
NC(=O)[C@@H]1CC[C@@H]2CN1C(=O)N2OS(=O)(=O)[O-].[Na+] [AVIBACTAM SODIUM] | > 16

Tested on: Escherichia coli
Test: Synergistic antibacterial activity against Escherichia coli DH10B transfected with pBC SK (-) PDC-3 assessed as cefepime MIC at 4 ug/ml by broth microdilution method
Format: functional
Conditions: dose 4 µg/ml
Summary of the method: as §1

SMILES | MIC [µg/mL]
NC(=O)[C@@H]1CC[C@@H]2CN1C(=O)N2OS(=O)(=O)[O-].[Na+] [AVIBACTAM SODIUM] | ≤ 0.12

Tested on: Klebsiella pneumoniae
Test: Synergistic antibacterial activity against Klebsiella pneumoniae 11978 producing OXA-48 assessed as cefepime MIC at 4 ug/ml by broth microdilution method
Format: functional
Conditions: dose 4 µg/ml
Summary of the method: as §1

SMILES | MIC [µg/mL]
NC(=O)[C@@H]1CC[C@@H]2CN1C(=O)N2OS(=O)(=O)[O-].[Na+] [AVIBACTAM SODIUM] | 0.25

Tested on: Pseudomonas aeruginosa
Test: Synergistic antibacterial activity against Pseudomonas aeruginosa 839 assessed as meropenem MIC at 4 ug/ml by broth microdilution method
Format: functional
Conditions: dose 4 µg/ml

SMILES | MIC [µg/mL]
NC(=O)[C@@H]1CC[C@@H]2CN1C(=O)N2OS(=O)(=O)[O-].[Na+] [AVIBACTAM SODIUM] | 1

Tested on: Bacteria
Test: Inhibition of bacteria ADC-7 assessed as half life using nitrocefin as substrate
Conditions: not given

SMILES | T1/2 [min]
NC(=O)[C@@H]1CC[C@@H]2CN1C(=O)N2OS(=O)(=O)[O-].[Na+] [AVIBACTAM SODIUM] | 33

Tested on: Klebsiella pneumoniae
Test: Synergistic antibacterial activity against Klebsiella pneumoniae 11978 producing OXA-48 assessed as meropenem MIC at 4 ug/ml by broth microdilution method
Format: functional
Conditions: dose 4 µg/ml
Summary of the method: as §1

SMILES | MIC [µg/mL]
NC(=O)[C@@H]1CC[C@@H]2CN1C(=O)N2OS(=O)(=O)[O-].[Na+] [AVIBACTAM SODIUM] | 1

Tested on: Klebsiella pneumoniae
Test: Synergistic antibacterial activity against Klebsiella pneumoniae jefferson 1775 producing OXA-48 assessed as meropenem MIC at 4 ug/ml by broth microdilution method
Format: functional
Conditions: dose 4 µg/ml

SMILES | MIC [µg/mL]
NC(=O)[C@@H]1CC[C@@H]2CN1C(=O)N2OS(=O)(=O)[O-].[Na+] [AVIBACTAM SODIUM] | ≤ 0.12

Tested on: Bacteria
Test: Inhibition of bacteria KPC-2 assessed as second order rate constant K2/K using nitrocefin as substrate
Conditions: not given
Summary of the method: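 Steady-state kinetics, 10 mM phosphate-buffered saline pH 7.4. Progress curves recorded with fixed enzyme and nitrocefin and increasing nM inhibitor. Each curve fitted to a time-course equation to give k_obs. k2/K derived from these and corrected for nitrocefin concentration relative to its Km.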

SMILES | K
NC(=O)[C@@H]1CC[C@@H]2CN1C(=O)N2OS(=O)(=O)[O-].[Na+] [AVIBACTAM SODIUM] | 1.3 10^4/M/s

Tested on: Klebsiella pneumoniae
Test: Synergistic antibacterial activity against Klebsiella pneumoniae jefferson 1775 producing OXA-48 assessed as cefepime MIC at 4 ug/ml by broth microdilution method
Format: functional
Conditions: dose 4 µg/ml

SMILES | MIC [µg/mL]
NC(=O)[C@@H]1CC[C@@H]2CN1C(=O)N2OS(=O)(=O)[O-].[Na+] [AVIBACTAM SODIUM] | ≤ 0.12

Tested on: Escherichia coli
Test: Synergistic antibacterial activity against Escherichia coli DH10B transfected with pBC SK (-) KPC-2 assessed as meropenem MIC at 4 ug/ml by broth microdilution method
Format: functional
Conditions: dose 4 µg/ml

SMILES | MIC [µg/mL]
NC(=O)[C@@H]1CC[C@@H]2CN1C(=O)N2OS(=O)(=O)[O-].[Na+] [AVIBACTAM SODIUM] | ≤ 0.12

Tested on: Acinetobacter baumannii
Test: Synergistic antibacterial activity against Acinetobacter baumannii PR476 producing OXA-24/40 assessed as cefepime MIC at 4 ug/ml by broth microdilution method
Format: functional
Conditions: dose 4 µg/ml

SMILES | MIC [µg/mL]
NC(=O)[C@@H]1CC[C@@H]2CN1C(=O)N2OS(=O)(=O)[O-].[Na+] [AVIBACTAM SODIUM] | 2

Tested on: Klebsiella pneumoniae
Test: Synergistic antibacterial activity against Klebsiella pneumoniae 660/1568 producing KPC-3 assessed as cefepime MIC at 4 ug/ml by broth microdilution method
Format: functional
Conditions: dose 4 µg/ml
Summary of the method: as §1

SMILES | MIC [µg/mL]
NC(=O)[C@@H]1CC[C@@H]2CN1C(=O)N2OS(=O)(=O)[O-].[Na+] [AVIBACTAM SODIUM] | ≤ 0.12

Tested on: Bacteria
Test: Inhibition of bacteria ADC-7 assessed as Koff rate using nitrocefin as substrate incubated for 30 mins
Conditions: not given

SMILES | K
NC(=O)[C@@H]1CC[C@@H]2CN1C(=O)N2OS(=O)(=O)[O-].[Na+] [AVIBACTAM SODIUM] | 3.5 10^-4/s

Tested on: Pseudomonas aeruginosa
Test: Synergistic antibacterial activity against Pseudomonas aeruginosa 795 assessed as cefepime MIC at 4 ug/ml by broth microdilution method
Format: functional
Conditions: dose 4 µg/ml

SMILES | MIC [µg/mL]
NC(=O)[C@@H]1CC[C@@H]2CN1C(=O)N2OS(=O)(=O)[O-].[Na+] [AVIBACTAM SODIUM] | > 16

Tested on: Klebsiella pneumoniae
Test: Synergistic antibacterial activity against Klebsiella pneumoniae 729/1679 producing KPC-3 assessed as meropenem MIC at 4 ug/ml by broth microdilution method
Format: functional
Conditions: dose 4 µg/ml
Summary of the method: as §1

SMILES | MIC [µg/mL]
NC(=O)[C@@H]1CC[C@@H]2CN1C(=O)N2OS(=O)(=O)[O-].[Na+] [AVIBACTAM SODIUM] | ≤ 0.12

Tested on: Escherichia coli
Test: Synergistic antibacterial activity against Escherichia coli DH10B assessed as meropenem MIC at 4 ug/ml by broth microdilution method
Format: functional
Conditions: dose 4 µg/ml

SMILES | MIC [µg/mL]
NC(=O)[C@@H]1CC[C@@H]2CN1C(=O)N2OS(=O)(=O)[O-].[Na+] [AVIBACTAM SODIUM] | ≤ 0.12
